Laboratory results as given in ChEMBL document CHEMBL4033794, “Discovery of Trifluoromethyl Glycol Carbamates as Potent and Selective Covalent Monoacylglycerol Lipase (MAGL) Inhibitors for Treatment of Neuroinflammation” (J Med Chem, 2018).
Activity calls are given as the source filed them. The calls are words filed in the database; no cut-off is given here.

Tests used:
[1] = target: CYP3A4 (Homo sapiens, UniProt P08684); test: Inhibition of CYP3A4 (unknown origin) at 3 uM; format: ADME
In short: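 Competitive inhibition screen of CYP3A4, 2D6, 2C9, 2C8 and 1A2 using isoform-relevant probe substrates, compound at 3 μM.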

[2] = system: Mus musculus; test: Time at which unbound brain concentration stays above in vitro MAGL IC50 in C57BL6J mouse at 1 mg/kg, sc up to 24 hrs post dose
In short: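 Male C57BL6J mice dosed 1 mg/kg SC in DMSO:Cremophor:saline 5:5:90, 10 mL/kg; plasma and brain taken at 0.5, 1, 2, 4, 8, 12, 24 h. Drug measured in plasma and cerebellum; 2-AG and arachidonic acid in brain hemisphere, compared with vehicle-treated mice.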

[3] = Intrinsic clearance in human liver microsomes; format: ADME, microsome; settings: read-out: CLH
In short: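 Substrate depletion in human liver microsomes; intrinsic clearance scaled to mL/min/kg.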

[4] = Plasma clearance in non-human primate at 1 mg/kg, iv administered via cephalic vein measured up to 24 hrs post dose by HPLC-MS/MS analysis; format: ADME, organism-based, Macaca mulatta; settings: rhesus monkey
In short: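 Fasted male non-human primates (n = 2), fed ~1 h post-dose; 1 mg/kg IV bolus via saphenous or cephalic vein in 3% DMA/10% Solutol HS15/10% Miglyol/77% of 20% SBECD, 0.5 mL/kg. Femoral blood pre-dose and 0.083–24 h; plasma HPLC-MS/MS; non-compartmental analysis.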

[5] = Plasma clearance in Wistar Hannover rat at 1 mg/kg, iv administered as bolus dose via jugular vein cannula measured up to 24 hrs post dose by HPLC-MS/MS analysis; format: ADME, organism-based
In short: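 Rats (n = 2) given 1 mg/kg IV bolus via jugular vein cannula, solution in 3% DMA/10% Solutol HS15/10% Miglyol/77% of 20% SBECD in water, 1 mL/kg. Carotid cannula blood pre-dose and 0.083–24 h; plasma by HPLC-MS/MS; non-compartmental analysis.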

[6] = Intrinsic clearance in human hepatocytes in presence of CYP inhibitor ABT; format: ADME, cell-based, Hepatocyte; settings: with ABT (CYP inhibitor), concentration not stated, read-out: CLH
In short: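 Cryopreserved human hepatocyte substrate-depletion assay run with ABT present; scaled intrinsic clearance in mL/min/kg.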

[7] = species: Mus musculus; settings: C57BL6J, 1 mg/kg

CYP3A4, sequence (P08684 whole entry, canonical isoform): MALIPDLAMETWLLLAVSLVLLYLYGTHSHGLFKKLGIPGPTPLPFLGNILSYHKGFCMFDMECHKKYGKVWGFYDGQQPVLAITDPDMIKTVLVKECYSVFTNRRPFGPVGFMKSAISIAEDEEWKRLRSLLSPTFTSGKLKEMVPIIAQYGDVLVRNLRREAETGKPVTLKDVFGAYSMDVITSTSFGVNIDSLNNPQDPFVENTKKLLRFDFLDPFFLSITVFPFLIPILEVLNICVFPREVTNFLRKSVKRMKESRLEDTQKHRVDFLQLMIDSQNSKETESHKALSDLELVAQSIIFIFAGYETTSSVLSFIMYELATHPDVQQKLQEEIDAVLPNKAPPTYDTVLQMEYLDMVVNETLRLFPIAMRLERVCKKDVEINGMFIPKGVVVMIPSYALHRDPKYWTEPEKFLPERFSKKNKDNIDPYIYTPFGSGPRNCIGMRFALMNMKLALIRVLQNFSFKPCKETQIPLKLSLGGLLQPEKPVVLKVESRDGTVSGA

inhibition at 3 µM [1]: < 10% | CLint scaled [3]: < 8 mL/min/kg | clearance [4]: 16 mL/min/kg | clearance [5]: 61 mL/min/kg | CLint scaled [6]: 37 mL/min/kg
SMILES: O=C(O[C@H](CO)C(F)(F)F)N1C[C@@H]2[C@H](C1)[C@H]2c1ccn(-c2ccc(F)cc2)n1
Time [2]: 2 h | inhibition [7]: Active
